Consider 20 molecules from ChEMBL document CHEMBL4387759, “Discovery of novel N-methyl carbazole tethered rhodanine derivatives as direct inhibitors of Mycobacterium tuberculosis InhA” (Bioorg Med Chem Lett, 2019).

In data set [1] the test system is Mycobacterium tuberculosis. The data set is described as follows: Antimycobacterial activity against Mycobacterium tuberculosis H37Rv incubated for 5 days under aerobic condition by fluorescence assay. Type of data set: functional, organism-based. The following applies: 120 h. A digest of the protocol: (§1)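 M. tuberculosis H37Rv grown aerobically; dual read-out assay (OD590 plus fluorescence); MIC and IC50 values reported; run at IDRI under NIAID screening programme.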

Data set [2] deals with Vero. The data set is described as follows: Cytotoxicity against African green monkey Vero cells measured after 72 hrs by MTS-PMS assay. Type of data set: cell-based. The conditions noted are these: Chlorocebus sabaeus. A digest of the protocol:
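Cells exposed 72 h; viability read with a non-radioactive cell proliferation assay; IC50 determined.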

Data set [3] can be described thus: Selectivity index, ratio of IC50 for African green monkey Vero cells to IC50 for Mycobacterium tuberculosis H37Rv. Type of data set: toxicity. The following applies: read-out: Ratio IC50. The procedure, abridged: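 Ratio of cytotoxicity IC50 to H37Rv IC50; not calculated where H37Rv IC50 >100.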
For data set [4], the system named is Mycobacterium tuberculosis. The data set is described as follows: Antimycobacterial activity against Mycobacterium tuberculosis H37Rv. Type of data set: functional. A digest of the protocol:
as §1

Data set [5] deals with T1, Enoyl-[acyl-carrier-protein] reductase [NADH] (Mycobacterium tuberculosis) (UniProt P9WGR1).
T1 sequence (whole entry): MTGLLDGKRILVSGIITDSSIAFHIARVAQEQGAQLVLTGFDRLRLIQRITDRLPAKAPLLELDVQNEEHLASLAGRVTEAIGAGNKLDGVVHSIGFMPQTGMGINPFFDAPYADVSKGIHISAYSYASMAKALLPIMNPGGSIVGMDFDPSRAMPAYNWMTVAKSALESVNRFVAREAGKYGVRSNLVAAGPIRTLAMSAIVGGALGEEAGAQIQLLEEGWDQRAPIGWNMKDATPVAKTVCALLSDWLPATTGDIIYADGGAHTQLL
Kind of data set: Inhibition of Mycobacterium tuberculosis InhA at 5 uM using DDCoA as substrate relative to control. A digest of the protocol:
(§2)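 InhA enzyme assay run in triplicate with 2-trans-dodecenoyl-CoA as substrate analogue; inhibition followed as NADH oxidation to NAD+ at 340 nm. Compounds screened at 50 μM, selected ones also at 5 μM; IC50 from 4-parameter curve fit; GEQ as reference inhibitor.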

Data set [6] concerns the target T2, Enoyl-[acyl-carrier-protein] reductase [NADH] (Mycobacterium tuberculosis, UniProt P9WGR1).
T2 sequence (P9WGR1 whole entry): T1 sequence (whole entry)
Kind of data set: Inhibition of Mycobacterium tuberculosis InhA using DDCoA as substrate. The procedure, abridged:
as §2

≈ marks a conversion by molar mass, not a printed value.

With `COc1ccc(N2C(=O)/C(=C/c3ccc4c(c3)c3ccccc3n4C)SC2=S)cc1OC`, in data set [1], the 50% inhibitory concentration (IC50) was 50 µM and the MIC worked out at 50 µM (≈ 23 µg/mL). Further, the IC50 in data set [2] amounted to 261 µM. Further, the selectivity ratio in data set [3] was determined as 5.2.

As to `Cn1c2ccccc2c2cc(/C=C3\SC(=S)N(c4nnc(-c5ccccc5F)s4)C3=O)ccc21`, in data set [1], the MIC is over 100 µM. Besides, in data set [2], half-maximal inhibition (IC50) required 208 µM.

In data set [4], `COc1ccc(-c2csc(N/N=C/c3ccc4c(c3)c3ccccc3n4C)n2)cc1OC` registered a minimum inhibitory concentration (MIC) of 21 µM (≈ 9.29 µg/mL).

`Cn1c2ccccc2c2cc(/C=C3\SC(=S)N(c4ccc(C(=O)O)cc4)C3=O)ccc21` gave an MIC in data set [1] of over 100 µM. The values for the IC50 in data set [2] and in data set [6] were 263 µM and 2.82 µM, respectively. In data set [5], this molecule showed an inhibition of 54%.

Turning to `Cn1c2ccccc2c2cc(/C=C3\SC(=S)N(c4ccccc4)C3=O)ccc21`, the results for the concentration for half-maximal inhibition (IC50) in data set [1] and in data set [2] were 75 µM and 240 µM, respectively. In data set [1], this molecule registered an MIC of over 100 µM. Moreover, the selectivity ratio in data set [3] came to 3.2.

In data set [1], `Cn1c2ccccc2c2cc(/C=C3\SC(=S)N(c4ccc(Cl)cc4)C3=O)ccc21` showed an MIC of over 100 µM. Further, it took 213 µM to reach half-maximal inhibition in data set [2] (IC50).

For the molecule `Cn1c2ccccc2c2cc(/C=C3\SC(=S)N(c4cccc(O)c4)C3=O)ccc21`, in data set [1], the IC50 worked out at 25 µM and the MIC is over 100 µM. For the same molecule, in data set [2], the IC50 stood at 289 µM. This molecule showed an inhibition in data set [5] of 10%. Besides, in data set [3], the selectivity ratio was determined as 11.6.

For the molecule `O=C(c1ccc2[nH]ccc2c1)N1CCN(C2c3ccccc3-c3ccccc32)CC1`, the minimal inhibitory concentration (MIC) in data set [1] was over 50 µM.

In data set [1], `Cc1cc(=O)oc2cc(N3C(=O)/C(=C/c4ccc5c(c4)c4ccccc4n5C)SC3=S)ccc12` yielded an IC50 of 20 µM and a minimum inhibitory concentration (MIC) of 20 µM (≈ 9.65 µg/mL). Also, the IC50 in data set [2] came to 296 µM. Moreover, the selectivity ratio in data set [3] stood at 14.8.

On to `Cn1c2ccccc2c2cc(/C=C3\SC(=S)N(c4nnc(-c5ccccc5Cl)s4)C3=O)ccc21`, for which, in data set [1], the MIC was over 100 µM. Further, in data set [2], the midpoint of inhibition, the IC50, lay at 239 µM.

In the case of `COc1cc(N2C(=O)/C(=C/c3ccc4c(c3)c3ccccc3n4C)SC2=S)cc(OC)c1OC`, the MIC in data set [1] was over 100 µM. This molecule came in with an IC50 in data set [2] of 185 µM.

Turning to `Cn1c2ccccc2c2cc(/C=C3\SC(=S)N(c4cc(C(=O)O)cc(C(=O)O)c4)C3=O)ccc21`, the MIC in data set [1] is over 100 µM. The molecule also returned a half-inhibitory concentration (IC50) in data set [2] of 210 µM. The molecule also had an inhibition in data set [5] of 12%.

For the molecule `Cn1c2ccccc2c2cc(/C=C3\SC(=S)N(c4nnc(-c5cccc(Cl)c5)s4)C3=O)ccc21`, the MIC in data set [1] was over 100 µM. Moreover, the 50% inhibitory concentration (IC50) in data set [2] was found to be 193 µM.

For `Cn1c2ccccc2c2cc(/C=C3\SC(=S)N(c4nnc(-c5ccc(Br)cc5)s4)C3=O)ccc21`, the MIC in data set [1] was over 100 µM. In addition, 165 µM corresponded to half-maximal inhibition in data set [2] (IC50).

As to `Cn1c2ccccc2c2cc(/C=C3\SC(=S)N(c4nnc(-c5ccc(Cl)cc5)s4)C3=O)ccc21`, the minimum inhibitory concentration (MIC) in data set [1] was over 100 µM. The molecule further displayed an IC50 in data set [2] of 245 µM.

As for `COC(=O)c1ccc(N2C(=O)/C(=C/c3ccc4c(c3)c3ccccc3n4C)SC2=S)cc1`, the MIC in data set [1] is over 100 µM. The molecule also showed an IC50 in data set [2] of 222 µM.

`COc1cccc(N2C(=O)/C(=C/c3ccc4c(c3)c3ccccc3n4C)SC2=S)c1` came in with an MIC in data set [1] of over 100 µM. In addition, the IC50 in data set [2] was determined as 235 µM.

The molecule `Cc1cc(=O)[nH]c2cc(N3C(=O)/C(=C/c4ccc5c(c4)c4ccccc4n5C)SC3=S)ccc12` displayed a minimum inhibitory concentration (MIC) in data set [1] of over 100 µM. This molecule also yielded an IC50 in data set [2] of 277 µM.

With `COc1ccc(-c2nnc(N3C(=O)/C(=C/c4ccc5c(c4)c4ccccc4n5C)SC3=S)s2)cc1`, the MIC in data set [1] was over 100 µM. This molecule gave a half-inhibitory concentration (IC50) in data set [2] of 258 µM.

Regarding `Cn1c2ccccc2c2cc(/C=C3\SC(=S)N(c4cccc(C(F)(F)F)c4)C3=O)ccc21`, the MIC in data set [1] was over 100 µM. For the same molecule, the midpoint of inhibition in data set [2], the IC50, lay at 167 µM.
